An excerpt weighted towards active compounds, which were near 4.8% of everything screened.
pPAFAH inh – pPAFAH (human) enzyme inhibition; recombinant pPAFAH, FP-rhodamine probe fluorescence polarization; inhibition, % at 3.39 µM; actives 1.5% (n = 330,000); AID 463082;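 active = inhibition above the mean inhibition across the screen plus 3 SD, cut at about 25% in these data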;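 also: inhibitors block binding of the rhodamine activity-based probe so polarization drops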
PAFAH2 FP inh – inhibitors of human PAFAH2. AID 492956. recombinant PAFAH2, FP-rhodamine activity probe, fluorescence polarization. actives 0.99% (n = 340,000). inhibition, % at 3.39 µM;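 active = inhibition above the mean over all tested compounds plus 3 SD, cut at about 30% in these data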;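 also: inhibitors block probe labeling of enzyme so polarization drops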
UCH37 DUB inh – inhibitors of human deubiquitinating enzyme UCH37. Q9Y5K5. AID 588478. actives 0.33% (n = 330,000). purified proteasome/UCH37, Ub-AMC cleavage fluorescence. inhibition, % (no concentration beside the values);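 active = mean inhibition over replicate wells above about 20%, limit read from the data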
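Reagent: Ub-AMC substrate; assay system: Proteasome-associated human UCH37 deubiquitinase; controls: no-proteasome and no-compound wells; read-out: % inhibition of Ub-AMC cleavage fluorescence; timing: 30 min preincubation with enzyme, 25 min cleavage at room temperature; signal: AMC fluorescence from Ub-AMC cleavage, excitation 355 nm, emission 460 nm; buffer or medium: Tris-HCl pH 7.4 plus ovalbumin, ATP-MgCl2, DTT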
PAFAH1B2 FP inh – PAFAH1B2 (human) inhibition; recombinant PAFAH1B2, FP-rhodamine activity probe, fluorescence polarization; P68402; actives 1.2% (n = 340,000); inhibition, % at 3.39 µM;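 active = inhibition above the mean of all tested compounds plus 3 SD, cut at about 24% in these data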
Target sequence (P68402 whole entry, looked up): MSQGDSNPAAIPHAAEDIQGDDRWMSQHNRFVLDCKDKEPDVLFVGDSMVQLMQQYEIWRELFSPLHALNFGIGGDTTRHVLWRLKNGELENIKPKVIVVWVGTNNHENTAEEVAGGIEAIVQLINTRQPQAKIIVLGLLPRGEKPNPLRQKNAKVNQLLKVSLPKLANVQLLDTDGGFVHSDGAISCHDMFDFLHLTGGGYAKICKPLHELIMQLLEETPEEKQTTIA
PAFAH1B3 FP inh – PAFAH1B3 (human) inhibition; actives 0.28% (n = 340,000); inhibition, % at 3.39 µM; recombinant PAFAH1B3, FP-rhodamine probe, fluorescence polarization; Q15102; AID 492972;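 active = inhibition above the screen-wide average of all tested compounds plus 3 SD, cut at about 25% in these data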
Target sequence (Q15102 whole entry, looked up): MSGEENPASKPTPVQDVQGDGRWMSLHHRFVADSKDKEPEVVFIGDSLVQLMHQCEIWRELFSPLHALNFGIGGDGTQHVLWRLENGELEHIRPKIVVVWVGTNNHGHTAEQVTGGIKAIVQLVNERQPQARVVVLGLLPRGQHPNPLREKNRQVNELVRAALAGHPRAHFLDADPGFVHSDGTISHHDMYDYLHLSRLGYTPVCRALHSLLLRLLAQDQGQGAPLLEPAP
NR3A LBD binder – modulates the human NR3A ligand-binding domain. NR3A LBD differential scanning fluorimetry, Tm shift; 0% = protein alone, 100% = glycine-bound protein. Tm shift relative to glycine control, % at 25 µM. actives 2.5% (n = 340,000);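 active = melting temperature shift of at least 10% of the positive control shift, at one fixed dose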
Hits are given with their value.

Results for O=C(O)Cc1ccc2c(c1)N(S(=O)(=O)c1cccc(C(F)(F)F)c1)CC(C(=O)O)O2 (stereo not given) ?
pPAFAH inh: inactive; PAFAH2 FP inh: inactive; UCH37 DUB inh: inactive; PAFAH1B2 FP inh: 27; PAFAH1B3 FP inh: inactive; NR3A LBD binder: inactive

What do the screens show for `NC(=O)c1ccsc1NC(=O)COC(=O)c1ccc([N+](=O)[O-])o1`?
pPAFAH inh: inactive; PAFAH2 FP inh: inactive; UCH37 DUB inh: inactive; PAFAH1B2 FP inh: inactive; PAFAH1B3 FP inh: inactive; NR3A LBD binder: 12

How did COc1ccc(NC(=O)c2ccc3c(c2)OCO3)cc1Cl do in these assays?
pPAFAH inh: inactive; PAFAH2 FP inh: inactive; UCH37 DUB inh: inactive; PAFAH1B2 FP inh: inactive; PAFAH1B3 FP inh: inactive; NR3A LBD binder: 26

Results for CC1=C(CC(=O)c2ccc(Cl)cc2)C(=O)c2ccccc2C1=O ?
pPAFAH inh: 28.1; PAFAH2 FP inh: inactive; UCH37 DUB inh: inactive; PAFAH1B2 FP inh: inactive; PAFAH1B3 FP inh: inactive; NR3A LBD binder: inactive

Results for CCCCCCc1cc2cc(S(=O)(=O)c3ccc(C)cc3)c(=O)oc2cc1O ?
pPAFAH inh: inactive; PAFAH2 FP inh: inactive; UCH37 DUB inh: inactive; PAFAH1B2 FP inh: inactive; PAFAH1B3 FP inh: inactive; NR3A LBD binder: 27

How did C=C(C)C(COc1c2occc2cc2ccc(=O)oc12)OC(C)(C)C(O)COc1c2occc2cc2ccc(=O)oc12 (stereo not given) do in these assays?
pPAFAH inh: inactive; PAFAH2 FP inh: inactive; UCH37 DUB inh: inactive; PAFAH1B2 FP inh: 66.1; PAFAH1B3 FP inh: inactive; NR3A LBD binder: inactive

What do the screens show for `COc1ccc(NC(=O)/C(N=Nc2cc(S(=O)(=O)Nc3ccc(OC)cc3)ccc2OC)=C(\C)O)cc1`?
pPAFAH inh: inactive; PAFAH2 FP inh: inactive; UCH37 DUB inh: inactive; PAFAH1B2 FP inh: inactive; PAFAH1B3 FP inh: inactive; NR3A LBD binder: 10.8

Results for CC1(C)CC(=O)CC(=NNC(=O)CCc2ccc(S(=O)(=O)N3CCOCC3)cc2)C1 ?
UCH37 DUB inh: inactive

Results for COCCn1c(SCC(=O)Nc2ccc(F)cc2)nc2c([nH]c3ccccc32)c1=O ?
pPAFAH inh: inactive; PAFAH2 FP inh: inactive; UCH37 DUB inh: inactive; PAFAH1B2 FP inh: inactive; PAFAH1B3 FP inh: inactive; NR3A LBD binder: inactive

Results for COc1cc2[nH]c(C(=O)Nc3ccc4c(c3)OCCO4)cc2c(OC)c1OC ?
pPAFAH inh: inactive; PAFAH2 FP inh: inactive; UCH37 DUB inh: inactive; PAFAH1B2 FP inh: inactive; PAFAH1B3 FP inh: inactive; NR3A LBD binder: inactive

What do the screens show for `COc1ccccc1N1CCN(C(CNS(=O)(=O)c2ccc(C)cc2)c2cccnc2)CC1` (stereo not given)?
pPAFAH inh: inactive; PAFAH2 FP inh: inactive; UCH37 DUB inh: inactive; PAFAH1B2 FP inh: inactive; PAFAH1B3 FP inh: inactive; NR3A LBD binder: 16

How did Cc1ccc(CNC(=O)N[C@@H](Cc2ccccc2)C(=O)O)cc1 do in these assays?
pPAFAH inh: inactive; PAFAH2 FP inh: inactive; UCH37 DUB inh: inactive; PAFAH1B2 FP inh: 26; PAFAH1B3 FP inh: inactive; NR3A LBD binder: inactive

How did O=C(NN=Cc1c(F)cccc1Cl)c1cc(C2CC2)[nH]n1 do in these assays?
UCH37 DUB inh: inactive

How did NC(=NOC(=O)Cc1ccccc1[N+](=O)[O-])c1cccnc1 do in these assays?
UCH37 DUB inh: inactive

Results for O=C1C2C3C=CC(CC3)C2C(=O)N1N=Cc1c[nH]c2ccccc12 (stereo not given) ?
UCH37 DUB inh: inactive

What do the screens show for `Cc1cc(C(=O)NN=C2CC(=O)CC(C)(C)C2)c(C)n1-c1ccccc1`?
UCH37 DUB inh: inactive

Results for O=C(Nc1ccncc1)Nc1ccncc1 ?
pPAFAH inh: inactive; PAFAH2 FP inh: inactive; UCH37 DUB inh: inactive; PAFAH1B2 FP inh: inactive; PAFAH1B3 FP inh: inactive; NR3A LBD binder: inactive

What do the screens show for `COc1ccc(OC)c(NC(=O)c2cc(-c3ccc(C)cc3O)n[nH]2)c1`?
pPAFAH inh: inactive; PAFAH2 FP inh: inactive; UCH37 DUB inh: inactive; PAFAH1B2 FP inh: inactive; PAFAH1B3 FP inh: inactive; NR3A LBD binder: 27.7
